This is an account of results in ChEMBL document CHEMBL3352241, “Design, synthesis and pharmacological evaluation of chalcone derivatives as acetylcholinesterase inhibitors” (Bioorg Med Chem, 2014).

pIC50, pKi: −log10 of the molar value. Some results are limits rather than exact numbers.

The target of data set [1] is T1, Acetylcholinesterase (Homo sapiens, UniProt P22303). The data set is described as follows: Inhibition of AChE (unknown origin) using acetylthiocholine iodide as substrate incubated for 25 mins by Ellman's method. A digest of the protocol: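 Ellman spectrophotometric assay, slightly modified. Compounds were dissolved in tween 80 (0.06% final per reaction), then diluted in 2% tween 80–water. The enzyme, substrate (acetylthiocholine iodide for AChE, butyrylthiocholine iodide for BuChE) and compound were incubated in Na2HPO4/NaH2PO4 buffer pH 8.0 at 30 °C for 25 min. The reaction was stopped with 20% SDS, 10 mmol/L DTNB was added, and absorbance was read at 412 nm. Five concentrations per compound, in triplicate, spanned 20–80% inhibition. IC50 was calculated by the Bliss method and reported as mean ± SD.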
T1 sequence (P22303 whole entry): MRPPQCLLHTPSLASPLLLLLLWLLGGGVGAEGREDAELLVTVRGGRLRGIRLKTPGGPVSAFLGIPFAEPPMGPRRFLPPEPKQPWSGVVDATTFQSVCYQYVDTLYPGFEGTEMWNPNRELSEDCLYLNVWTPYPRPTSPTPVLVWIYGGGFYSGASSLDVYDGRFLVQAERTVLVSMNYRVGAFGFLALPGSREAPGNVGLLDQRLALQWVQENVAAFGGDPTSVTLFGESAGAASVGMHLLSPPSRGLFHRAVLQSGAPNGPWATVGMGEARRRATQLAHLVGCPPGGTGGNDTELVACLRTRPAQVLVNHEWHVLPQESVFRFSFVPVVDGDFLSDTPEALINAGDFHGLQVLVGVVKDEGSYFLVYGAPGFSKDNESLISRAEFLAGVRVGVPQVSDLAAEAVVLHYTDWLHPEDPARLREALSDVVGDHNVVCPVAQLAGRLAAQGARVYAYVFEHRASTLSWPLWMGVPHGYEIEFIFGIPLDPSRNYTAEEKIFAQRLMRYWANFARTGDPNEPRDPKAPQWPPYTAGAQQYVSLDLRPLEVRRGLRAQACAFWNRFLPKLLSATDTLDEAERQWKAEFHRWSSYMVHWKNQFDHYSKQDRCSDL
For orientation: DTNB colorimetry detects thiols as they appear.

The target in the next data set is Cholinesterase (Homo sapiens, UniProt P06276). The experiment in a line: Inhibition of BuChE (unknown origin) using butyrylthiocholine iodide as substrate incubated for 25 mins by Ellman's method. A digest of the protocol:
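Ellman spectrophotometric assay, slightly modified. Compounds were dissolved in tween 80 (0.06% final per reaction), then diluted in 2% tween 80–water. The enzyme, substrate (acetylthiocholine iodide for AChE, butyrylthiocholine iodide for BuChE) and compound were incubated in Na2HPO4/NaH2PO4 buffer pH 8.0 at 30 °C for 25 min. IC50 was calculated by the Bliss method and reported as mean ± SD.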

The target in data set [2] is Cholinesterases; ACHE & BCHE (Homo sapiens) (UniProt P06276+P22303). The experiment in a line: Selectivity ratio of IC50 for BChE (unknown origin) to IC50 for AChE (unknown origin).
Cholinesterases; ACHE & BCHE (Homo sapiens), sequence (P06276 whole entry, looked up): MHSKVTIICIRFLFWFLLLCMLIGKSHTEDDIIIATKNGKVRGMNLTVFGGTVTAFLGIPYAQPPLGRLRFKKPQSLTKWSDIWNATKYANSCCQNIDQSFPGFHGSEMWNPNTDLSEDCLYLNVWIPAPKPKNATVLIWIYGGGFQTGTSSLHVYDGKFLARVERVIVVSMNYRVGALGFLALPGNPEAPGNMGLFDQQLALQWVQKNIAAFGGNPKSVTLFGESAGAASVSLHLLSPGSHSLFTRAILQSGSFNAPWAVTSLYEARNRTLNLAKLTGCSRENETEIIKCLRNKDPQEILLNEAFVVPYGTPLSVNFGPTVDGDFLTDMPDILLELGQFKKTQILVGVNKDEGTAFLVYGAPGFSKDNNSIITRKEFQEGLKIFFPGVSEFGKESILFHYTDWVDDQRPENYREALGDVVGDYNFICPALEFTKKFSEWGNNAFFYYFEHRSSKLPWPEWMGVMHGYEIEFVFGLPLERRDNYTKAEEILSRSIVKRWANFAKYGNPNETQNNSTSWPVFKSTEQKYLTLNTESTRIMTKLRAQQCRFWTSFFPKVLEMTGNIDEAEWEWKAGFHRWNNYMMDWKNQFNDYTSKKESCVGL
Cholinesterases; ACHE & BCHE (Homo sapiens), sequence (P22303 whole entry, looked up): as the sequence (P22303 whole entry) above
Data set [3] can be described thus: Octanol-water partition coefficient, log P of the compound at pH 7.4 by classical shake-flask method. The data set is classed as physicochemical.
Data set [4] addresses T1, Acetylcholinesterase. The experiment in a line: Competitive inhibition of AChE (unknown origin) incubated for 25 mins by Lineweaver-Burk plot analysis.
Data set [5] addresses T1, Acetylcholinesterase. The data set is described as follows: Non-competitive inhibition of AChE (unknown origin) incubated for 25 mins by Lineweaver-Burk plot analysis.

Cholinesterase, sequence (P06276 whole entry): as the sequence (P06276 whole entry, looked up) above

As to `CCCN(CCC)CCCCCOc1ccc(C(=O)/C=C/c2ccccc2)cc1`, the pIC50 against Acetylcholinesterase [1] was 4.53; against Cholinesterase it was 4.40. In data set [2], the Ratio IC50 was 2.09. In addition, in data set [3], the logD is 2.01.

With `CN(C)CCCCCOc1ccc(C(=O)/C=C/c2ccccc2)cc1`, the pIC50 was 4.88 against Acetylcholinesterase [1] and 4.76 against Cholinesterase. Further, in data set [2], the Ratio IC50 came to 1.33. Also, the logD in data set [3] is 1.73.

As for `CCCN(CCC)CCCCCCOc1ccc(C(=O)/C=C/c2ccccc2)cc1`, the negative-log IC50 (pIC50) against Acetylcholinesterase [1] was 4.36; at Cholinesterase, 4.39. In addition, in data set [2], the Ratio IC50 is 0.92. This compound also showed a logD in data set [3] of 2.07.

For `CCCCN(CCCC)CCCOc1ccc(C(=O)/C=C/c2ccccc2)cc1`, the pIC50 against Acetylcholinesterase [1] was 3.82; on Cholinesterase, 4.17. Besides, in data set [2], the Ratio IC50 worked out at 0.45. Also, the logD in data set [3] is 2.06.

For the compound `CN(C)CCOc1ccc(C(=O)/C=C/c2ccccc2)cc1`, the results for the pIC50 against Acetylcholinesterase [1] and against Cholinesterase were 5.33 and 4.69, respectively. Also, in data set [2], the Ratio IC50 was 4.35. In data set [3], this compound came in with a logD of 1.49. The pKi at Acetylcholinesterase [4] was 5.10; on Acetylcholinesterase [5], 5.45.

`CCCCN(CCCC)CCCCOc1ccc(C(=O)/C=C/c2ccccc2)cc1`: the pIC50 was 4.66 on Acetylcholinesterase [1] and 4.38 against Cholinesterase. Also, the Ratio IC50 in data set [2] was 1.91. In data set [3], this compound gave a logD of 2.09.

With `CCN(CC)CCCCOc1ccc(C(=O)/C=C/c2ccccc2)cc1`, the pIC50 against Acetylcholinesterase [1] was 4.63; on Cholinesterase, 4.99. Also, the Ratio IC50 in data set [2] was found to be 0.44. Also, the logD in data set [3] was 1.74.

For `CCCCN(CCCC)CCCCCOc1ccc(C(=O)/C=C/c2ccccc2)cc1`, the pIC50 against Acetylcholinesterase [1] was 4.11; on Cholinesterase, 4.01. In addition, in data set [3], the logD amounted to 2.14.

On to `CCN(CC)CCOc1ccc(C(=O)/C=C/c2ccccc2)cc1`, for which the pIC50 against Acetylcholinesterase [1] is 5.12; at Cholinesterase it was 4.50. Further, in data set [2], the Ratio IC50 came to 4.14. This compound showed a logD in data set [3] of 1.61.

Regarding `CCN(CC)CCCCCOc1ccc(C(=O)/C=C/c2ccccc2)cc1`, the results for the pIC50 on Acetylcholinesterase [1] and on Cholinesterase were 4.47 and 4.58, respectively. Moreover, in data set [2], the Ratio IC50 worked out at 0.77. This compound showed a logD in data set [3] of 1.84.

For `CCCN(CCC)CCCCOc1ccc(C(=O)/C=C/c2ccccc2)cc1`, the pIC50 is 5.23 against Acetylcholinesterase [1] and 5.05 on Cholinesterase. Further, the Ratio IC50 in data set [2] was determined as 1.5. The compound further registered a logD in data set [3] of 1.95.

For `CN(C)CCCCOc1ccc(C(=O)/C=C/c2ccccc2)cc1`, the figures for the pIC50 on Acetylcholinesterase [1] and against Cholinesterase were 5.05 and 4.93, respectively. For the same compound, in data set [2], the Ratio IC50 worked out at 1.32. This compound had a logD in data set [3] of 1.64.

On to `O=C(/C=C/c1ccccc1)c1ccc(O)cc1` [4'-HYDROXYCHALCONE], for which the pIC50 against Acetylcholinesterase [1] and against Cholinesterase was under 3.30 each time.

As to `CN(C)CCCOc1ccc(C(=O)/C=C/c2ccccc2)cc1`, the pIC50 against Acetylcholinesterase [1] was 4.98; on Cholinesterase, 4.49. Also, the Ratio IC50 in data set [2] came out at 3.08. In addition, the logD in data set [3] came to 1.59.

Regarding `CCCCN(CCCC)CCOc1ccc(C(=O)/C=C/c2ccccc2)cc1`, the pIC50 is 3.60 against Acetylcholinesterase [1] and 3.55 against Cholinesterase. Besides, the Ratio IC50 in data set [2] is 1.1. This compound had a logD in data set [3] of 2.

Consider `CCCN(CCC)CCOc1ccc(C(=O)/C=C/c2ccccc2)cc1`, for which the results for the pIC50 against Acetylcholinesterase [1] and against Cholinesterase were 4.19 and 4.28, respectively. Further, the Ratio IC50 in data set [2] stood at 0.81. In addition, the logD in data set [3] is 1.86.

As for `CCCCN(CCCC)CCCCCCOc1ccc(C(=O)/C=C/c2ccccc2)cc1`, the values for the pIC50 at Acetylcholinesterase [1] and against Cholinesterase were 3.79 and 4.12, respectively. In data set [2], the Ratio IC50 was found to be 0.46. In addition, the logD in data set [3] amounted to 2.19.

For the compound `CN(C)CCCCCCOc1ccc(C(=O)/C=C/c2ccccc2)cc1`, the figures for the pIC50 on Acetylcholinesterase [1] and against Cholinesterase were 4.85 and 4.98, respectively. For the same compound, the Ratio IC50 in data set [2] was 0.73. The compound also had a pH-dependent lipophilicity (logD) in data set [3] of 1.8.

For `CCN(CC)CCCCCCOc1ccc(C(=O)/C=C/c2ccccc2)cc1`, the pIC50 was 4.30 at Acetylcholinesterase [1] and 4.73 against Cholinesterase. In addition, the Ratio IC50 in data set [2] amounted to 0.37. This compound came in with a logD in data set [3] of 1.91.

As to `CCN(CC)CCCOc1ccc(C(=O)/C=C/c2ccccc2)cc1`, the pIC50 is 4.65 against Acetylcholinesterase [1] and 4.70 on Cholinesterase. The Ratio IC50 in data set [2] was found to be 0.89. Besides, the logD in data set [3] was 1.71.

Take `CCCN(CCC)CCCOc1ccc(C(=O)/C=C/c2ccccc2)cc1`: the figures for the pIC50 at Acetylcholinesterase [1] and against Cholinesterase were 4.61 and 4.99, respectively. The Ratio IC50 in data set [2] is 0.41. Besides, in data set [3], the logD is 1.91.

As a reminder, the pIC50 is the negative decadic logarithm of the IC50, by convention in mol/L. The low end stands for a large IC50, the high end for a small IC50. As a reminder, the logD is the decadic logarithm of the distribution of all forms, ionised or not, between an organic phase and buffer at a given pH. Read a high logD as a more lipophilic compound. By pKi is commonly meant −log10 of the Ki, conventionally taken in molar units. A lower pKi goes with a high Ki.
